Results on three compounds are retold here after PMC5132082 (Clinical Pharmacology in Drug Development, 2016).

The format of series [1] is in vivo, human. To be noted: M12. In outline:
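Urine collected predose (≤60 min before dosing) and over 0‒8, 8‒24, 24‒48 and 48‒72 h postdose. M12 measured by achiral LC-MS/MS (LLOQ 5 ng/mL). Excreted amount = urine concentration × interval urine volume. Renal clearance = cumulative 72-h urinary M12 divided by plasma AUC0–72. Summarised descriptively by group.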

Series [2] is classed as in vivo, human. The conditions noted are these: for AUC0–∞ ratio of geometric means (90%CI) / Cmax ratio of geometric means (90%CI) / CL/F ratio of geometric means (90%CI) / Vz/F ratio of geometric means (90%CI): ANOVA; for Tmax median difference (90%CI): Hodges-Lehmann estimate; for t1/2 geometric mean difference: severely renal impaired vs healthy matched.
The conditions of series [3]: cited from earlier work.
The conditions of series [4]: cited from earlier work. The source holds these as a separate data set.
Another series can be described thus: Safety monitoring. To be noted: for subjects reporting AEs: single oral 30 mg. The class given is in vivo, human. In outline:
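Subjects were confined from the evening before dosing through the PK sampling period. Monitoring ran throughout the study and covered adverse events, complete physical examinations, vital signs, 12-lead ECGs, clinical laboratory safety tests and prior and concomitant medications. Follow-up safety visit 11‒18 days after dosing.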

The conditions of series [5]: population pharmacokinetic model built in a phase 3 study; cited from earlier work.
The conditions of series [6]: moderate and severe hepatic impairment; cited from earlier work.
For series [7] the following is noted: cited from earlier work. The source holds these as a separate data set.
Setting [8] is: M12, mild renal impaired/healthy matched.
The mark [9] stands for this setting: M12, moderate renal impaired/healthy matched.
Where [10] appears, read: M12, severe renal impaired/healthy matched.
The mark [11] stands for this setting: M12, subjects with mild renal impairment.
Where [12] appears, read: M12, subjects with moderate renal impairment.
Setting [13] is: M12, subjects with severe renal impairment.
Setting [14] is: apremilast, mild renal impaired/healthy matched.
Where [15] appears, read: apremilast, moderate renal impaired/healthy matched.
[16] abbreviates: apremilast, moderate renal impairment group.
Where [17] appears, read: apremilast, severe renal impaired/healthy matched.
Where [18] appears, read: apremilast, severe renal impairment vs healthy matched.
[19] abbreviates: apremilast, subjects with severe renal impairment.
[20] abbreviates: healthy subjects, single oral dose.

Structures are written as SMILES. Where two headings read alike, the source gives them in different places. Marks after values point to notes of the source that are not given here.

As to `CCOc1cc([C@@H](CS(C)(=O)=O)N2C(=O)c3cccc(NC(C)=O)c3C2=O)ccc1O[C@@H]1O[C@H](C(=O)O)[C@@H](O)[C@H](O)[C@H]1O` [M12, O‐desmethyl apremilast glucuronide], the “geometric mean renal clearance” value in series [1] (healthy subjects matched with subjects with mild renal impairment) came to 3.67 L/h; in series [1] (healthy subjects matched with subjects with moderate renal impairment), 3.02 L/h; in series [1] (subjects with mild renal impairment, urine 0-72 h / plasma AUC 0-72 h), 2.35 L/h; in series [1] (subjects with moderate renal impairment), 1.84 L/h. Moreover, in series [1] (subjects with mild or moderate renal impairment), the renal clearance decreased entry is recorded as “≈ 40%”. Further, the “AUC0–∞ ratio of geometric means (90%CI)” value was 129.6 (99.5–168.8) % in series [2] (setting [8]), 161.4 (122.8–212.3) % in series [2] (setting [9]) and 291.7 (204.3–416.4) % in series [2] (setting [10]). The “Cmax ratio of geometric means (90%CI)” value was 130.8 (91.7–186.6) % in series [2] (setting [8]), 116.9 (81.9–166.8) % in series [2] (setting [9]) and 142.9 (106.3–192.1) % in series [2] (setting [10]). The “Tmax median difference (90%CI)” value in series [2] (M12, severe renal impaired vs healthy matched) is 6.25 (2.975–11.0) h. Besides, the “t1/2 geometric mean difference” value in series [2] (M12) is reported as 10.498 ^d (NC) h. For the same compound, the “AUC0–∞ higher than in healthy matched subjects” value in series [2] (setting [11]) was determined as 29.6%; in series [2] (setting [12]), 61.4%. Besides, the “Cmax higher than in healthy matched subjects” value was found to be 30.8% in series [2] (setting [11]) and 16.9% in series [2] (setting [12]). Also, in series [2] (M12, subjects with renal impairment (severe study), P ≤ .05), the “Tmax delayed compared with healthy matched subjects” value is recorded as “≈ 6.25 hours”. For the same compound, the “increase in AUC0–∞ vs healthy matched subjects” value in series [2] (setting [13]) is on record as 191.7%. In series [2] (setting [13]), the “increase in Cmax vs healthy matched subjects” value turned out to be 42.9%. For the same compound, the “share of the circulating radioactivity” value in series [3] (after a single oral dose of [14C]apremilast) is 39%. In addition, in series [4], the pharmacological activity entry is “pharmacologically inactive”.

As for `CCOc1cc([C@@H](CS(C)(=O)=O)N2C(=O)c3cccc(NC(C)=O)c3C2=O)ccc1OC` [apremilast], the “Tmax median difference (90%CI)” value is reported as 0.0 (‐1.00 to 1.00) P > .9999 h in series [2] (apremilast, mild renal impaired vs healthy matched); 1.0 (‐0.50 to 2.50) P = .25 h in series [2] (apremilast, moderate renal impaired vs healthy matched); 0.00 (‐1.5 to 1.5) P > .9999 h in series [2] (apremilast, severe renal impaired vs healthy matched). The “AUC0–∞ ratio of geometric means (90%CI)” value is reported as 85.9 (65.8–112.0) % in series [2] (setting [14]), 122.1 (93.6–159.3) % in series [2] (setting [15]) and 188.5 (132.5–268.0) % in series [2] (setting [17]). For the same compound, the entries for the “CL/F ratio of geometric means (90%CI)” value in series [2] (setting [14]), in series [2] (setting [15]) and in series [2] (setting [17]) were 116.5 (89.3–151.9) %, 81.9 (62.8–106.8) % and 53.10 (37.3–75.4) %, respectively. The “Cmax ratio of geometric means (90%CI)” value is 106.2 (84.7–133.1) % in series [2] (setting [14]), 87.5 (69.8–109.7) % in series [2] (setting [15]) and 141.6 (102.9–194.8) % in series [2] (setting [17]). Besides, the “Vz/F ratio of geometric means (90%CI)” value in series [2] (setting [14]) was 120.4 (92.2–157.2) %; in series [2] (setting [15]), 103.2 (79.0–134.8) %. For the same compound, the “AUC0–∞ higher relative to healthy matched subjects” value in series [2] (setting [16]) was “≈ 22%”. For the same compound, the “Cmax lower relative to healthy matched subjects” value in series [2] (setting [16]) was “≈ 13%”. In series [2] (apremilast, severe renal impaired/healthy matched, 90%CI not calculated), the “Vz/F ratio of geometric means” value is recorded as 67.35 (NC) %. Besides, in series [2] (setting [18]), the VZ/F decreased is given as roughly 32.7%. The t1/2 prolonged result in series [2] (setting [18]) is on record as “≈ 27%”. Moreover, the “t1/2 geometric mean difference” value in series [2] (apremilast) is 2.485 ^d (NC) h. Besides, the “AUC0–∞ higher compared with healthy matched subjects” value in series [2] (setting [19]) is 88.5% and ≈ 89%. The “Cmax higher compared with healthy matched subjects” value in series [2] (setting [19]) is given as 41.6%. Besides, the “apparent clearance relative to that of healthy matched subjects” value in series [2] (setting [19]) is “≈ 53%”. In addition, the “deaths or AEs leading to discontinuation” value in the series “Safety monitoring” (both studies) was “No deaths or AEs leading to discontinuation occurred”. Besides, the overall safety finding entry in “Safety monitoring” (both studies, single oral 30-mg dose) is “no unexpected AEs or safety signals”. Also, the “subjects with AEs considered possibly related to study medication or procedures” value in the series “Safety monitoring” (healthy matched group of severe study) stood at 2; in the series “Safety monitoring” (severe renal impairment group), 3. In addition, the “subjects reporting AEs” value in the series “Safety monitoring” (healthy matched group of severe study (n = 8)) was found to be 2; in the series “Safety monitoring” (healthy matched groups of mild and moderate study (n = 16)) it was 5; in “Safety monitoring” (mild renal impairment group (n = 8)) it was 2; in “Safety monitoring” (moderate renal impairment group (n = 8)), 2; in “Safety monitoring” (severe renal impairment group (n = 8)), 4. The “subjects with AEs suspected to be related to study medication or procedures” value is 3 in “Safety monitoring” (healthy matched groups of mild and moderate study); 2 in the series “Safety monitoring” (mild renal impairment group); 1 in “Safety monitoring” (moderate renal impairment group). For the same compound, the absolute bioavailability result in series [3] (setting [20]) is listed as “≈ 73%”. For the same compound, in series [3] (setting [20]), the “given dose excreted in urine unchanged” value was “≈ 3%”. The “disease effect of PsA: slower clearance” value in series [5] is on record as “≈ 36%”. The “effect of hepatic impairment on pharmacokinetic profile” value in series [6] is “largely unaffected”.

Consider `CCOc1cc(CC(=O)N[C@@H](CC(C)C)c2ccccc2N2CCCCC2)ccc1C(=O)O` [repaglinide], for which the “fraction of unchanged drug excreted through urine (fe)” value in series [7] (healthy volunteers) is listed as less than 0.1%. Also, the mean half-life increase in series [7] (subjects with severe renal impairment, after 1 week of treatment) is listed as roughly 4 fold.
